{
  "source": "paper PMC7106486",
  "about": "(Science translational medicine, 2019)",
  "key": {"[1]": {"tested_on": "clinical S. aureus strains expressing PSMα", "assay": "Protection against clinical S. aureus strains expressing PSMα"}, "[2]": {"tested_on": "murine back skin treated with S. aureus", "assay": "Transepidermal water loss", "assay_type": "in vivo, mouse C57BL/6", "conditions": "synthetic autoinducing peptide 10 μg with S. aureus 1 × 10^7 CFU, 48 hours", "summary_of_the_method": "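Back skin of 8-week male C57BL/6 mice depilated (shave plus Nair 2 min), allowed 48 h barrier recovery. S. aureus USA300 LAC agr type I (1 × 10^7 CFU, 100 μl 3% TSB) plus synthetic autoinducing peptide (10 μg, DMSO) applied on 2-cm2 gauze under Tegaderm for 48 h. Transepidermal water loss measured by Tewameter on treated skin; n = 5.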"}, "[3]": {"tested_on": "Klk6 and cytokine (Il6, Il17a, Il17f) mRNA in murine skin", "assay": "Klk6 and cytokine mRNA expression on murine skin", "assay_type": "in vivo, mouse C57BL/6", "conditions": "synthetic autoinducing peptide 10 μg with S. aureus 1 × 10^7 CFU, 48 hours", "summary_of_the_method": "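Male C57BL/6 mice, 8 weeks old, shaved and Nair-depilated (2 min), then rested 48 h. S. aureus USA300 LAC (agr type I, from 18 h cultures in 3% TSB at 37°C), 1 × 10^7 CFU in 3% TSB (100 μl), applied with synthetic autoinducing peptide (10 μg, DMSO) on 2-cm2 gauze under Tegaderm to back skin for 48 h. Applied CFU confirmed next day; n = 5.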"}, "[4]": {"tested_on": "S. aureus USA300 LAC agr type I P3-YFP", "assay": "S. aureus agr activity, P3-YFP reporter, in vitro", "assay_type": "cell-based", "conditions": "synthetic peptide, overnight culture"}},
  "data": [
    {"substance": "S-Y-N-V-c(C-G-G-Y-F) [S. hominis C5 autoinducing peptide]", "values": [
      {"measurement": "protection against clinical S. aureus strains (in words)", "setting": "[1]", "result": "protective against clinical S. aureus strains expressing PSMα"},
      {"measurement": "TEWL on murine skin (in words)", "setting": "[2]", "result": "inhibited TEWL"},
      {"measurement": "Klk6 expression on murine skin (in words)", "setting": "[3]", "result": "inhibited TEWL, Klk6"},
      {"measurement": "inhibition of S. aureus agr activity (in words)", "setting": "[4]", "result": "potently inhibited S. aureus agr activity in a dose-dependent manner"},
      {"measurement": "inhibition of S. aureus agr activity (in words)", "setting": "[4]; listed as SYNVCGGYF", "result": "highly potent inhibitor of S. aureus agr activity"}
    ]}
  ]
}
